Data taken from ChEMBL document CHEMBL1124703, “Analogues of carbamyl aspartate as inhibitors of dihydroorotase: preparation of boronic acid transition-state analogues and a zinc chelator carbamylhomocysteine” (J Med Chem, 1990).

Tests used:
[1] = target: Multifunctional protein CAD (Homo sapiens, UniProt P27708); test: Inhibitory activity against Dihydroorotase (DHO) at pH 6.0; set-up: species or system Cricetulus griseus
L1210 [2] = test: Uptake in L1210 cells at a concentration of 210 uM after 24 hr; settings: Mus musculus, L1210, 24 h
L1210 [3] = test: Inhibitory activity against murine L1210 cell growth at a concentration of 250 uM after 0h; format: functional, Mus musculus
Outline: (§1)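 Murine L1210 cells kept in DMEM with 10% FCS and L-glutamine and harvested in log phase. About 1×10^5 cells/mL held 24 h in depleted medium before drug or DMSO vehicle was added. Trypan blue-excluding cells counted by hemacytometer at 0, 24 and 48 h. Three flasks per concentration and six controls; reported as % survival versus control.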

L1210 [4] = test: Inhibitory activity against murine L1210 cell growth at a concentration of 250 uM after 24 hr; format: functional, Mus musculus; outline: as §1
L1210 [5] = test: Inhibitory activity against murine L1210 cell growth at a concentration of 250 uM after 8 hr; format: functional, Mus musculus
L1210 [6] = test: Inhibitory activity against murine L1210 cell growth at a concentration of 100 uM after 0h; format: functional, Mus musculus; outline: as §1
L1210 [7] = test: Inhibitory activity against murine L1210 cell growth at a concentration of 100 uM after 24 hr; format: functional, Mus musculus; outline: as §1
L1210 [8] = test: Inhibitory activity against murine L1210 cell growth at a concentration of 100 uM after 48 hr

Chain of Multifunctional protein CAD (P27708 whole entry): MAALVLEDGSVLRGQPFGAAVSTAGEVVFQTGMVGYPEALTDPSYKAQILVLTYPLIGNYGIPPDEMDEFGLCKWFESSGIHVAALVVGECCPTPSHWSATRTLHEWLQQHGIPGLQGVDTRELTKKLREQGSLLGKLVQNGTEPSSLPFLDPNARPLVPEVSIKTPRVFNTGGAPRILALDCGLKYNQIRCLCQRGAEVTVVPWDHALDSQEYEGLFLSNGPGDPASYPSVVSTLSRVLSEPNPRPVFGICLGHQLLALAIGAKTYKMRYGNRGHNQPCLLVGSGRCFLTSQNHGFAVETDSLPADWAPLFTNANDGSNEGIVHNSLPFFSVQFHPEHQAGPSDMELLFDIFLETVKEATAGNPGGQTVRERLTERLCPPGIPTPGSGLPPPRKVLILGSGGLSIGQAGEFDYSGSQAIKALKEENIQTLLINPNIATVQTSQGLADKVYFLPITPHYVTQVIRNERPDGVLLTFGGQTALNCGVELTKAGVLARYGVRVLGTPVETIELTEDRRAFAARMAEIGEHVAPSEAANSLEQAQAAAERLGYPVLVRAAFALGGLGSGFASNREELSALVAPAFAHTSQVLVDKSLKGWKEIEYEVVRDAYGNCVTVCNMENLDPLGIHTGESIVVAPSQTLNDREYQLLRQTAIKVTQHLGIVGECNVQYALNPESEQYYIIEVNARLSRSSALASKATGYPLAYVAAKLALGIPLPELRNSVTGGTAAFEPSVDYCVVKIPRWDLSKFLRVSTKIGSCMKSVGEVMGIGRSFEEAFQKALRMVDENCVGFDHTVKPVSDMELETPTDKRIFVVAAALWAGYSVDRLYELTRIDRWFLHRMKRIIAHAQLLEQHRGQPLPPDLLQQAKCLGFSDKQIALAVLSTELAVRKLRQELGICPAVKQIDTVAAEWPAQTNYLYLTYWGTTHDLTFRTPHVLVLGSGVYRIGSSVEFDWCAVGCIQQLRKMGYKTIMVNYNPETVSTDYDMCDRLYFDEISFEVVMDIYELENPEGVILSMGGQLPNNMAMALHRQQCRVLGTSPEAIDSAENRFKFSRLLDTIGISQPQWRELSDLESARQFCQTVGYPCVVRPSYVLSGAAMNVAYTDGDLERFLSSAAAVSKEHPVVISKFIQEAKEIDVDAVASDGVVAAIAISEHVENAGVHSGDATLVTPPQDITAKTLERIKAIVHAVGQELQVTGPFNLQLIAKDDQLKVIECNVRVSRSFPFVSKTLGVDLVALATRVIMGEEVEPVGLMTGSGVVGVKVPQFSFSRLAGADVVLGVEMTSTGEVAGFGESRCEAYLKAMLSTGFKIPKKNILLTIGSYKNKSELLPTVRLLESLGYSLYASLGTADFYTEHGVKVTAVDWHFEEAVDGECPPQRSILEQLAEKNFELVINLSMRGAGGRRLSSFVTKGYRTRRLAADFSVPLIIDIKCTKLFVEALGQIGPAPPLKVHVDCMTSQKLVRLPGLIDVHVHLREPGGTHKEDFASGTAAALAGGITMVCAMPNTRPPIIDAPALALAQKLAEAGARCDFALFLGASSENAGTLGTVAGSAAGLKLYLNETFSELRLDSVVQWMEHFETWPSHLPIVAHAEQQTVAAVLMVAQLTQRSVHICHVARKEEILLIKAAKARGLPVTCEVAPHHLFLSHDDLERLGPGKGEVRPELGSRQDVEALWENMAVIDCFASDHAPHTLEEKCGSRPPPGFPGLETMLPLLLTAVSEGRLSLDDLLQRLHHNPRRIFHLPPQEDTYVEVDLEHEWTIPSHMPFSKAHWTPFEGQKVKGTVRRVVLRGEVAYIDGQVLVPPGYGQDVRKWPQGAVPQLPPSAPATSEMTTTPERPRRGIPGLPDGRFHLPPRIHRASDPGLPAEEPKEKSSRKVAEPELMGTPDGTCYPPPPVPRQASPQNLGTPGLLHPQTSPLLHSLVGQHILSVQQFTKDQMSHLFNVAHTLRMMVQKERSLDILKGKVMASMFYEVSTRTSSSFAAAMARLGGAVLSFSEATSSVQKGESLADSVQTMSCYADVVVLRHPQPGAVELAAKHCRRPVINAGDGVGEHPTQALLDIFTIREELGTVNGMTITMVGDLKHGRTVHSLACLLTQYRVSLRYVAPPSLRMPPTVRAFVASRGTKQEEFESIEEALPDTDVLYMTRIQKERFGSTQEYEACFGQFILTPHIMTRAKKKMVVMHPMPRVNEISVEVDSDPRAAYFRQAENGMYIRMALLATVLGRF

For `CCOC(=O)C(CB(O)O)NC(N)=O` (stereo not drawn), the Ki [1] was 5.07 µM and the Uptake at 210 µM (L1210 [2]) was 0.09%.
`NC(=O)BCCNC(CC(=O)O)C(=O)O` (stereo not drawn) [BOROCARBAMYLETHYL ASPARTATE] gave a Cell survival (L1210 [3]) of 114, a Cell survival (L1210 [4]) of 66 and a Cell survival (L1210 [5]) of 80.
Molecule `O=C(O)C[C@H](NC(=O)CP(=O)(O)O)C(=O)O` [PALA] has a Cell survival (L1210 [6]) of 96, a Cell survival (L1210 [7]) of 28 and a Cell survival (L1210 [8]) of 22.
